According to ChEMBL document CHEMBL4609990, “Design and synthesis of cyanamides as potent and selective N-acylethanolamine acid amidase inhibitors” (Bioorg Med Chem, 2020):

Tests used:
[1] = target: T1, N-acylethanolamine-hydrolyzing acid amidase (Homo sapiens, UniProt Q02083); assay: Inhibition of activated human NAAA using fluorogenic PAMCA and N-4-methylcoumarin as substrate incubated for 90 mins by fluorescence based assay
T1 sequence (Q02083 whole entry): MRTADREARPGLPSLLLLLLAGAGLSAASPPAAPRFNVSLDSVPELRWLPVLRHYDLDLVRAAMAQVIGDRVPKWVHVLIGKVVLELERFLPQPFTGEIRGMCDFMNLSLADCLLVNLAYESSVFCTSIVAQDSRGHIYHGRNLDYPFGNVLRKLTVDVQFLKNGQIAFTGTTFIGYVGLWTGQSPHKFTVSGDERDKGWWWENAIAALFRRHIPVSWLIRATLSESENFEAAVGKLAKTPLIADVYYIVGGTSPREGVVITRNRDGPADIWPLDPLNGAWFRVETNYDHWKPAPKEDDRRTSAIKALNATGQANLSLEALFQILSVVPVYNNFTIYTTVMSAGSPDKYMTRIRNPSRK
Outline: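 Purified activated hNAAA (final 0.25 µg/mL) in 100 mM citrate-phosphate pH 4.5, 3 mM DTT, 0.1% Triton X-100, 0.05% BSA, 150 mM NaCl; compound in DMSO preincubated 90 min at room temperature. PAMCA added (final 5 µM), reaction at 37 °C for 90 min, fluorescence ex 360/em 460 nm read every 10 min. RFU converted to AMC via AMC standard curve. IC50 from eight concentrations, triplicate.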

[2] = Half life in human plasma by HPLC analysis
[3] = target: T2, Fatty-acid amide hydrolase 1 (Homo sapiens) (UniProt O00519); assay: Inhibition of recombinant human FAAH expressed in Escherichia coli at 1 uM using fluorogenic AAMCA as substrate by fluorimetric assay relative to control
T2 sequence (whole entry): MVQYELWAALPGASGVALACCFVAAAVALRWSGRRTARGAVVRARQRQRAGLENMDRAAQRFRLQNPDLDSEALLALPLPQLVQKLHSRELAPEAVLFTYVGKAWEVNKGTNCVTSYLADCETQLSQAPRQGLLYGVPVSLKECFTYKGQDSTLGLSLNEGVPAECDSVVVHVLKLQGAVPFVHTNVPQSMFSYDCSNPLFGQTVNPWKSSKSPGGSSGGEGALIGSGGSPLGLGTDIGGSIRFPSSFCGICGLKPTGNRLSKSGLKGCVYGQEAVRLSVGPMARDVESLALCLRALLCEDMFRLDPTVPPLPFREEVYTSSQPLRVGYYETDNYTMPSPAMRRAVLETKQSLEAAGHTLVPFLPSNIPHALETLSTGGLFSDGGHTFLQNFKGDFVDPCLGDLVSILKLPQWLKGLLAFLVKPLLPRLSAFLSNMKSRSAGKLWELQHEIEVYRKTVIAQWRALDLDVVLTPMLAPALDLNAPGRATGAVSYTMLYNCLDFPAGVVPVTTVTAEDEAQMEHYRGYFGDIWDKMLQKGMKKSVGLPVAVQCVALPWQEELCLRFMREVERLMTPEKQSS
Outline: (§1)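 Human recombinant FAAH expressed in E. coli and purified; fluorometric assay with arachidonoyl 7-amino-4-methylcoumarin amide (AAMCA) as substrate; IC50 by curve fitting, or percent inhibition at 1 µM.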

[4] = target: T3, Monoglyceride lipase (Homo sapiens) (UniProt Q99685); assay: Inhibition of recombinant human hexaHis-tagged MGL expressed in Escherichia coli BL21 (DE3) at 1 uM using fluorogenic AHMMCE as substrate preincubated for 1 hr followed by substrate addition by fluorimetric assay relative to control
T3 sequence (whole entry): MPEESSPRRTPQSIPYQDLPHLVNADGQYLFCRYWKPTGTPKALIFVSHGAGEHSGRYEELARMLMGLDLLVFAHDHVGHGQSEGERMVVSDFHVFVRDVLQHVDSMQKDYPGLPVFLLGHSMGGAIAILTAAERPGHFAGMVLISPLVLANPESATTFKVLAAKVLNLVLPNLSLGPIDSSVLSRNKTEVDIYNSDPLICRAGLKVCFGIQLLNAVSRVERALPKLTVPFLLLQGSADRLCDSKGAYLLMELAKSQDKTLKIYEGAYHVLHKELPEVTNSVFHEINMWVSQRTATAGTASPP
Outline: (§2)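 Human recombinant MGL expressed in E. coli and purified; fluorometric assay using arachidonoyl 7-hydroxy-6-methoxy-4-methylcoumarin ester (AHMMCE) as substrate; IC50 by curve fitting, or percent inhibition at 1 µM.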

Homo sapiens [5] = species: Homo sapiens; assay: Selectivity index, ratio of IC50 for full length human ABHD6 using AHMMCE as substrate preincubated for 1 hr followed by substrate addition by fluorimetric assay to IC50 human NAAA using fluorogenic PAMCA and N-4-methylcoumarin as substrate incubated for 90 mins by fluorescence based assay
Homo sapiens [6] = species: Homo sapiens; assay: Selectivity index, ratio of IC50 for human hexaHis-tagged MGL expressed in Escherichia coli BL21 (DE3) using fluorogenic AHMMCE as substrate preincubated for 1 hr followed by substrate addition by fluorimetric assay to IC50 human NAAA using fluorogenic PAMCA and N-4-methylcoumarin as substrate incubated for 90 mins by fluorescence based assay
Homo sapiens [7] = species: Homo sapiens; assay: Selectivity index, ratio of IC50 for human Cathepsin K using […] as substrate preincubated with enzyme for 90 mins followed by substrate addition by fluorimetry analysis to IC50 human NAAA using fluorogenic PAMCA and N-4-methylcoumarin as substrate incubated for 90 mins by fluorescence based assay
Homo sapiens [8] = species: Homo sapiens; assay: Selectivity index, ratio of IC50 for recombinant human FAAH expressed in Escherichia coli using fluorogenic AAMCA as substrate by fluorimetric assay to IC50 human NAAA using fluorogenic PAMCA and N-4-methylcoumarin as substrate incubated for 90 mins by fluorescence based assay
[9] = target: T4, Fatty-acid amide hydrolase 1 (Homo sapiens, UniProt O00519); assay: Inhibition of recombinant human FAAH expressed in Escherichia coli using fluorogenic AAMCA as substrate by fluorimetric assay; outline: as §1
T4 sequence (O00519 whole entry): T2 sequence (whole entry)

Monoglyceride lipase = target: T5, Monoglyceride lipase (Homo sapiens, UniProt Q99685); assay: Inhibition of recombinant human hexaHis-tagged MGL expressed in Escherichia coli BL21 (DE3) using fluorogenic AHMMCE as substrate preincubated for 1 hr followed by substrate addition by fluorimetric assay; outline: as §2
T5 sequence (Q99685 whole entry): T3 sequence (whole entry)

[10] = Half life in human liver microsomes at 1 uM in presence of NADPH by LC-MS/MS; details: microsomes
[11] = Half life in rat liver microsomes at 1 uM in presence of NADPH by LC-MS/MS; details: microsomes
[12] = target: T6, N-acylethanolamine-hydrolyzing acid amidase (Homo sapiens) (UniProt Q02083); assay: Irreversible inhibition of activated human NAAA assessed as ratio of Kinact/Ki using fluorogenic PAMCA and N-4-methylcoumarin as substrate
T6 sequence (whole entry): T1 sequence (Q02083 whole entry)

[13] = target: T1, N-acylethanolamine-hydrolyzing acid amidase; assay: Inhibition of NAAA (unknown origin)
Cathepsin K = target: T7, Cathepsin K (Homo sapiens, UniProt P43235); assay: Inhibition of recombinant human Cathepsin K using Z-Phe-Arg-AMC as substrate preincubated with enzyme for 120 mins followed by substrate addition by fluorimetry analysis
T7 sequence (P43235 whole entry): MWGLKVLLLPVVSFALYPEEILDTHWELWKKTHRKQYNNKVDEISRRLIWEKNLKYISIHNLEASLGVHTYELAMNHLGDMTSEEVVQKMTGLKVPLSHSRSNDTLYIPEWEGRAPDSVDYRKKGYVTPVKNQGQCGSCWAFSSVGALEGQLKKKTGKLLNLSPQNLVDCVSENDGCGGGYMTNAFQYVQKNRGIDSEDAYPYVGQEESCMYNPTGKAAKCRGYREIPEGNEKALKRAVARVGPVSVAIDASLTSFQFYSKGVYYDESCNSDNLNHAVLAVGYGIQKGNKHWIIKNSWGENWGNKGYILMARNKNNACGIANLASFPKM

Compound `COc1ccc(-c2cc(Oc3ccccc3)ccc2COC2CN(C#N)C2)cc1` has an IC50 [1] of 5.7 nM.

With `COc1cccc(OC)c1-c1ccc(COC2CN(C#N)C2)cc1` the IC50 [1] was 67.5 nM.

`COc1cccc(-c2ccc(C(=O)NC3(C)CN(C#N)C3)cc2)c1` gave a half-life [2] of 15 h, an inhibition [3] of 23% and an IC50 [1] of 1.58 nM. It also gave an inhibition [4] of 11%.

`N#CN1CC(OCc2ccc(Oc3ccccc3)cc2-c2ccccc2)C1` gave an IC50 [1] of 8.5 nM.

Work on `N#CN1CC(OCc2ccc(-c3cccc(OCc4ccccc4)c3)cc2)C1` yielded an IC50 [1] of 1.4 nM.

In the case of `COc1cccc(-c2ccc(C(=O)N3CCC34CN(C#N)C4)cc2)c1`, the Ratio IC50 (Homo sapiens [5]) is reported as > 100, the Ratio IC50 (Homo sapiens [6]) is reported as > 100 and the Ratio IC50 (Homo sapiens [7]) is reported as > 100. The half-life [2] was 7.63 h, the inhibition [3] was 6% and the Ratio IC50 (Homo sapiens [8]) was > 100. It also gave an IC50 [1] of 6.5 nM and an inhibition [4] of 4%.

Work on `COc1cccc(-c2ccc(COC3(C)CN(C#N)C3)cc2)c1` yielded a Ratio IC50 (Homo sapiens [6]) of 500, a Ratio IC50 (Homo sapiens [7]) of 50 and an IC50 [9] of 0.36 nM. For the same compound, the Ratio IC50 (Homo sapiens [8]) was 0.2, the IC50 [1] was 1.8 nM and the IC50 (Monoglyceride lipase) was 1060 nM.

In the case of `COc1ccc(-c2ccc3c(c2)CN(C2CN(C#N)C2)C3)cc1F`, the half-life at 1 µM [10] is reported as 0.245 h, the half-life at 1 µM [11] is reported as 4.4 min and the IC50 [1] is reported as 1.6 nM.

`COc1ccc(-c2ccc(COC3(C4CC4)CN(C#N)C3)c(F)c2)cc1F` gave a half-life [2] of 2.12 h, an IC50 [9] of 1 nM and an IC50 [1] of 0.35 nM.

Work on `COc1ccc(-c2ccc(COC3(c4cccnc4)CN(C#N)C3)c(F)c2)cc1F` yielded an IC50 [9] of 2 nM and an IC50 [1] of 4.6 nM.

`N#CN1CC[C@H](OCc2ccc(-c3ccccc3)cc2)C1` showed an IC50 [1] of 315 nM.

In the case of `N#CN1CC(COCc2ccc(-c3ccccc3)cc2)C1`, the IC50 [1] is reported as 3.4 nM and the Ratio [12] is reported as 3.04 ×10⁶ /M/s.

With `COc1cccc(-c2ccc(C(OC3CN(C#N)C3)c3ccccc3)cc2)c1` (stereo unspecified) the IC50 [1] was 11.6 nM.

`COc1ccc(-c2ccc(COC3CN(C#N)C3)cc2)cc1` showed an IC50 [1] of 0.94 nM and a Ratio [12] of 3.25 ×10⁶ /M/s.

With `N#CN1CC(OCc2ccc(Oc3ccccc3)cc2Br)C1` the IC50 [1] was 1.03 nM.

`N#CN1CC(Oc2ccc(-c3ccccc3)cc2)C1` gave an IC50 [1] of 29 nM.

`C[C@H]1[C@H](NC(=O)OCCCCC2CCCCC2)C(=O)N1c1cccc(S(C)(=O)=O)c1` gave an IC50 [13] of 6 nM.

Work on `COc1ccccc1-c1cc(Oc2ccccc2)ccc1COC1CN(C#N)C1` yielded an IC50 [1] of 23.7 nM.

Compound `N#CN1CC(CNS(=O)(=O)c2ccccc2)C1` has an IC50 (Cathepsin K) of 50 nM.

For `COc1cccc(-c2ccc(S(=O)(=O)NC3(C)CN(C#N)C3)cc2)c1`, the Ratio IC50 (Homo sapiens [5]) was > 100, the Ratio IC50 (Homo sapiens [6]) was > 100 and the Ratio IC50 (Homo sapiens [7]) was > 100. It also gave a half-life [2] of 3.68 h, an IC50 [9] of 17.8 nM and an IC50 [1] of 3.2 nM. It also gave an inhibition [4] of 19%.

`N#CN1CC(OCc2ccc(-c3ccc4c(c3)OCCO4)cc2)(c2ccccc2)C1` showed an inhibition [3] of 99%, an IC50 [1] of 6.1 nM and an inhibition [4] of 13.5%.
